Our source for the Activity values is ChEMBL document CHEMBL4354843, “Structure-Based Design of a Potent and Selective Covalent Inhibitor for SRC Kinase That Targets a P-Loop Cysteine” (J Med Chem, 2020).

The target of test [1] is LIM domain kinase 2 (Homo sapiens) (UniProt P53671). In words: Binding affinity to wild-type human full length LIMK2 (M1 to P638 residues) expressed in bacterial expression system assessed as residual binding level at 1 uM by Kinomescan method relative to control. The essentials: (§1)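 Active-site-directed KinomeScan competition binding panel covering 468 kinases, compound tested at 1 μM. Each readout is the kinase signal remaining with compound, expressed as a percentage of the DMSO control. […]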

Test [2] has as its target Mitogen-activated protein kinase kinase kinase 19 (Homo sapiens) (UniProt Q56UN5). In words: Binding affinity to wild-type human partial length YSK4 (T1019 to H1328 residues) expressed in mammalian expression system assessed as residual binding level at 1 uM by Kinomescan method relative to control. The essentials: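 Active site-directed competition binding panel (KinomeScan, 468 kinases). Test compound at 1 μM. Read-out is kinase binding remaining versus DMSO control, expressed as percent of control. Scores above 35% are treated as weak binding.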

Test [3] addresses Rhodopsin kinase GRK1 (Homo sapiens) (UniProt Q15835). In words: Binding affinity to wild-type human full length GRK1 (M1 to S563 residues) expressed in mammalian expression system assessed as residual binding level at 1 uM by Kinomescan method relative to control. The method in brief: (§2)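 KinomeScan, an active site-directed competition binding panel of 468 kinases. The test compound was at 1 μM. The readout is remaining kinase binding as a percentage of the DMSO control. Scores above 35% were treated as weak binding and not listed.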

Test [4] addresses Dual specificity tyrosine-phosphorylation-regulated kinase 2 (Homo sapiens) (UniProt Q92630). In words: Binding affinity to wild-type human full length DYRK2 (M1 to S528 residues) expressed in mammalian expression system assessed as residual binding level at 1 uM by Kinomescan method relative to control. The method in brief: as §1
Test [5] addresses Serine/threonine-protein kinase TAO1 (Homo sapiens) (UniProt Q7L7X3). In words: Binding affinity to wild-type human partial length TAOK1 (M1 to A320 residues) expressed in mammalian expression system assessed as residual binding level at 1 uM by Kinomescan method relative to control.
Test [6] addresses Dual specificity protein kinase CLK2 (Homo sapiens) (UniProt P49760). In words: Binding affinity to wild-type human partial length CLK2 (D144 to R498 residues) expressed in bacterial expression system assessed as residual binding level at 1 uM by Kinomescan method relative to control.
The target in test [7] is Serine/threonine-protein kinase Nek3 (Homo sapiens) (UniProt P51956). In words: Binding affinity to wild-type human full length NEK3 (M1 to R506 residues) expressed in mammalian expression system assessed as residual binding level at 1 uM by Kinomescan method relative to control. The essentials: as §2
Sequence of Serine/threonine-protein kinase Nek3 (Homo sapiens) (P51956 whole entry, the tested form may be a part): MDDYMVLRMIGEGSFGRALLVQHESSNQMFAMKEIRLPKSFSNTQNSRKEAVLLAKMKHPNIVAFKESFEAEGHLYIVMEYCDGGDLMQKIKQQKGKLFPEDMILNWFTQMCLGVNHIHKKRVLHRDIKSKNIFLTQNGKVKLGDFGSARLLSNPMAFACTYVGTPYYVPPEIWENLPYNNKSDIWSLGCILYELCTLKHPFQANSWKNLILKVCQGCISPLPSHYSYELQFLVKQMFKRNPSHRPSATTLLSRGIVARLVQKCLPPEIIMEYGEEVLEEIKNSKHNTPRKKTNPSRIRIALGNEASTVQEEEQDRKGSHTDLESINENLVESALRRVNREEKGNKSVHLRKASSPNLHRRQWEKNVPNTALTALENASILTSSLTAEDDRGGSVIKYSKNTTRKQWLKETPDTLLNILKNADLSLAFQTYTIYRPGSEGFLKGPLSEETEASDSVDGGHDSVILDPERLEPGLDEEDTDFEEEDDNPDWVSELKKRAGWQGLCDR
For test [8], the target named is Mitogen-activated protein kinase kinase kinase 4 (Homo sapiens) (UniProt Q9Y6R4). In words: Binding affinity to wild-type human partial length MAP3K4 (G1319 to E1608 residues) expressed in bacterial expression system assessed as residual binding level at 1 uM by Kinomescan method relative to control.
Sequence of Mitogen-activated protein kinase kinase kinase 4 (Homo sapiens) (Q9Y6R4 whole entry, the tested form may be a part): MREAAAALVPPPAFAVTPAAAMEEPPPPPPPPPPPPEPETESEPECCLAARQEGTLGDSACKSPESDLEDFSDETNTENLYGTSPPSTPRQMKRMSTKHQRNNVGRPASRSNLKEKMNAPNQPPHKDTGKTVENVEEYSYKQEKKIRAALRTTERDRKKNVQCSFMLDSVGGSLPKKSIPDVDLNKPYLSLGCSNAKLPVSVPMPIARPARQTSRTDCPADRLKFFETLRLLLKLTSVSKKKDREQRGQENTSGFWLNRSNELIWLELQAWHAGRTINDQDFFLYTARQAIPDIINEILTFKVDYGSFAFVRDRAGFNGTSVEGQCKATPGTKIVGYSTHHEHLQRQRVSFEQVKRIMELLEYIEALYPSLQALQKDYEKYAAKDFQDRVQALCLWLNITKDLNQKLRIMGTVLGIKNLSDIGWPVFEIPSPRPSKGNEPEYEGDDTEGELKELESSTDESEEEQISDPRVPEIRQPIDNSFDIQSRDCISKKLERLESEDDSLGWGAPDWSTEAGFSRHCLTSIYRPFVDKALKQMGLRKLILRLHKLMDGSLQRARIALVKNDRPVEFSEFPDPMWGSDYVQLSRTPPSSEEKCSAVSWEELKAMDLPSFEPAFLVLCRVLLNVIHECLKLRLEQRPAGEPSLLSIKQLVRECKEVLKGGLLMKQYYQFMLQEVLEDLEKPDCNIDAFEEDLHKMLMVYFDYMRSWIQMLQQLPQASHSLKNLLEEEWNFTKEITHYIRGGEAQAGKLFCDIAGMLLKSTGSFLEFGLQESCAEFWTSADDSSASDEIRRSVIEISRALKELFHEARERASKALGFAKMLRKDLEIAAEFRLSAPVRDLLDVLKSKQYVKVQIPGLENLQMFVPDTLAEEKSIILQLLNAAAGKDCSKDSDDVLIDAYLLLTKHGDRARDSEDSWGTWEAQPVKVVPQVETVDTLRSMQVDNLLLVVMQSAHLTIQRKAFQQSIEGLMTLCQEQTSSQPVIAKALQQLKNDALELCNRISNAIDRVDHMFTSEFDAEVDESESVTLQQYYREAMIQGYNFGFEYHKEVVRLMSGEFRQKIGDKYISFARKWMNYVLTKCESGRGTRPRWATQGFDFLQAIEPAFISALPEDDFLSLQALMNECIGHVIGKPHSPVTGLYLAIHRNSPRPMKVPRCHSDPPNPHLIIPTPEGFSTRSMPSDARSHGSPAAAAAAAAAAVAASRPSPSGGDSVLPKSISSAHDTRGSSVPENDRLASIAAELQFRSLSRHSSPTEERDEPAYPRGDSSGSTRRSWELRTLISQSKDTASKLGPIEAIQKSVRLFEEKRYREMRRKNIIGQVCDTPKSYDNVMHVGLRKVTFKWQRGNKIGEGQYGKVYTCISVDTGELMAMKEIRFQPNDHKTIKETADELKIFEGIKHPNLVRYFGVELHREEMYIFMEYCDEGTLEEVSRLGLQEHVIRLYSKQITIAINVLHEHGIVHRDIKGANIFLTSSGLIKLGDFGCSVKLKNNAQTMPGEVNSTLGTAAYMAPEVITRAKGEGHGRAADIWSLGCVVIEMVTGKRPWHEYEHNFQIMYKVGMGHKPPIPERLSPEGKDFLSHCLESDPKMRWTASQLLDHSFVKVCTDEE
Test [9] concerns the target Interferon-induced, double-stranded RNA-activated protein kinase (Homo sapiens) (UniProt P19525). In words: Binding affinity to wild-type human partial length PRKR (F247 to C551 residues) expressed in bacterial expression system assessed as residual binding level at 1 uM by Kinomescan method relative to control.
Test [10] addresses Cyclin-dependent kinase 17 (Homo sapiens) (UniProt Q00537). In words: Binding affinity to wild-type human full length PCTK2 (M1 to F523 residues) expressed in bacterial expression system assessed as residual binding level at 1 uM by Kinomescan method relative to control. The method in brief: (§3)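 Active-site-directed competition binding panel (KinomeScan) covering 468 kinases. Test agent was screened at 1 μM. The read-out is the remaining kinase signal expressed relative to a DMSO control. Scores above 35%, taken as weak binding, were not reported.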

The target of test [11] is Aurora kinase B (Homo sapiens) (UniProt Q96GD4). In words: Binding affinity to wild-type human partial length AURKB (D25 to A303 residues) expressed in mammalian expression system assessed as residual binding level at 1 uM by Kinomescan method relative to control. The essentials: as §2
Sequence of Aurora kinase B (Homo sapiens) (Q96GD4 whole entry, the tested form may be a part): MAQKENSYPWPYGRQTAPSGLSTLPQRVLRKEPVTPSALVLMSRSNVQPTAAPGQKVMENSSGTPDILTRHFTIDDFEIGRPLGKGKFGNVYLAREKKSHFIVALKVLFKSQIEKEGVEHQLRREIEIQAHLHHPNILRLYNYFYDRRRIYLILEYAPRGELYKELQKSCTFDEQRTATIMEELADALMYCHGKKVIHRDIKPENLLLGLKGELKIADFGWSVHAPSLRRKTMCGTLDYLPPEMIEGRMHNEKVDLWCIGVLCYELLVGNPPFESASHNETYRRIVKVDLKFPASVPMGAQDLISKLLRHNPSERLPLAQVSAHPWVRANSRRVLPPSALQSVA
For test [12], the system named is Tyrosine-protein kinase ABL1 (Homo sapiens), P00519 [Y253F]. In words: Binding affinity to human phosphorylated ABL1 Y253F mutant (S229 to K512 residues) expressed in mammalian expression system assessed as residual binding level at 1 uM by Kinomescan method relative to control. The essentials:
as §1

Test [13] deals with LIM domain kinase 1 (Homo sapiens) (UniProt P53667). In words: Binding affinity to wild-type human full length LIMK1 (M1 to D647 residues) expressed in bacterial expression system assessed as residual binding level at 1 uM by Kinomescan method relative to control. The essentials:
as §1

Test [14] addresses Serine/threonine-protein kinase PAK 3 (Homo sapiens) (UniProt O75914). In words: Binding affinity to wild-type human full length PAK3 (M1 to R544 residues) expressed in bacterial expression system assessed as residual binding level at 1 uM by Kinomescan method relative to control. The essentials: as §2
In test [15] the target is MAP kinase-activated protein kinase 5 (Homo sapiens) (UniProt Q8IW41). In words: Binding affinity to wild-type human partial length MAPKAPK5 (M1 to D322 residues) expressed in mammalian expression system assessed as residual binding level at 1 uM by Kinomescan method relative to control.
Test [16] has as its target Ribosomal protein S6 kinase alpha-6 (Homo sapiens) (UniProt Q9UK32). In words: Binding affinity to wild-type human partial length C-terminal RSK4 kinase domain 2 (I401 to Y711 residues) expressed in bacterial expression system assessed as residual binding level at 1 uM by Kinomescan method relative to control. The essentials:
as §2

Test [17] addresses Receptor tyrosine-protein kinase erbB-4 (Homo sapiens) (UniProt Q15303). In words: Binding affinity to wild-type human partial length ERBB4 (L690 to K994 residues) expressed in bacterial expression system assessed as residual binding level at 1 uM by Kinomescan method relative to control. The essentials: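 Active-site-directed competition binding panel of 468 kinases (KinomeScan), compound at 1 μM. The read-out is kinase remaining bound, given as a percentage of the DMSO control. […]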

The target in test [18] is cGMP-dependent protein kinase 1 (Homo sapiens) (UniProt Q13976). In words: Binding affinity to wild-type human partial length PRKG1 (L339 to F686 residues) expressed in bacterial expression system assessed as residual binding level at 1 uM by Kinomescan method relative to control.
In test [19] the target is Rho-associated protein kinase 2 (Homo sapiens) (UniProt O75116). In words: Binding affinity to wild-type human partial length ROCK2 (M1 to T431 residues) expressed in mammalian expression system assessed as residual binding level at 1 uM by Kinomescan method relative to control.
Test [20] deals with Phosphatidylinositol 4-phosphate 5-kinase type-1 gamma (Homo sapiens) (UniProt O60331). In words: Binding affinity to wild-type human partial length PIP5K1C (M1 to T668 residues) expressed in mammalian expression system assessed as residual binding level at 1 uM by Kinomescan method relative to control.
Sequence of Phosphatidylinositol 4-phosphate 5-kinase type-1 gamma (Homo sapiens) (O60331 whole entry, the tested form may be a part): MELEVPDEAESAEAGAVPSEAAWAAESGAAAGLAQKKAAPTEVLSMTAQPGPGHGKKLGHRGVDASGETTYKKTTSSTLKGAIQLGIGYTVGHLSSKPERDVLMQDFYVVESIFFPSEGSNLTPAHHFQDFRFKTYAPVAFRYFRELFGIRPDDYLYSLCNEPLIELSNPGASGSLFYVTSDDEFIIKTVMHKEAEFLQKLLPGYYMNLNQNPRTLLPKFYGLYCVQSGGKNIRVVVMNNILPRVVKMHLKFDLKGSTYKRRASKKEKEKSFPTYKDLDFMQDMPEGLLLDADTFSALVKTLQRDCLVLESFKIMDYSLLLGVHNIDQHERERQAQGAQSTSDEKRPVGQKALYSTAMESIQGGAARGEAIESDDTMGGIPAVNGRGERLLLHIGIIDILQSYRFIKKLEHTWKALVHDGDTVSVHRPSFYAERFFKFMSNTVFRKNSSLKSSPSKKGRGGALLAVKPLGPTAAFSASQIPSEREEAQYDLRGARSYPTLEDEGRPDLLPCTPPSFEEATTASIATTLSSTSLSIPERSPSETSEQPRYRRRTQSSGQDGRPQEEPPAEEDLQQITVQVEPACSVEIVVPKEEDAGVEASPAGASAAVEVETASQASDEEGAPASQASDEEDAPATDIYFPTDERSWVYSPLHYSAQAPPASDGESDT
Test [21] deals with Phosphatidylinositol 4-kinase beta (Homo sapiens) (UniProt Q9UBF8). In words: Binding affinity to wild-type human full length PIK4CB (M1 to M828 residues) expressed in mammalian expression system assessed as residual binding level at 1 uM by Kinomescan method relative to control. The essentials: as §3
Sequence of Phosphatidylinositol 4-kinase beta (Homo sapiens) (Q9UBF8 2-816 limits assumed): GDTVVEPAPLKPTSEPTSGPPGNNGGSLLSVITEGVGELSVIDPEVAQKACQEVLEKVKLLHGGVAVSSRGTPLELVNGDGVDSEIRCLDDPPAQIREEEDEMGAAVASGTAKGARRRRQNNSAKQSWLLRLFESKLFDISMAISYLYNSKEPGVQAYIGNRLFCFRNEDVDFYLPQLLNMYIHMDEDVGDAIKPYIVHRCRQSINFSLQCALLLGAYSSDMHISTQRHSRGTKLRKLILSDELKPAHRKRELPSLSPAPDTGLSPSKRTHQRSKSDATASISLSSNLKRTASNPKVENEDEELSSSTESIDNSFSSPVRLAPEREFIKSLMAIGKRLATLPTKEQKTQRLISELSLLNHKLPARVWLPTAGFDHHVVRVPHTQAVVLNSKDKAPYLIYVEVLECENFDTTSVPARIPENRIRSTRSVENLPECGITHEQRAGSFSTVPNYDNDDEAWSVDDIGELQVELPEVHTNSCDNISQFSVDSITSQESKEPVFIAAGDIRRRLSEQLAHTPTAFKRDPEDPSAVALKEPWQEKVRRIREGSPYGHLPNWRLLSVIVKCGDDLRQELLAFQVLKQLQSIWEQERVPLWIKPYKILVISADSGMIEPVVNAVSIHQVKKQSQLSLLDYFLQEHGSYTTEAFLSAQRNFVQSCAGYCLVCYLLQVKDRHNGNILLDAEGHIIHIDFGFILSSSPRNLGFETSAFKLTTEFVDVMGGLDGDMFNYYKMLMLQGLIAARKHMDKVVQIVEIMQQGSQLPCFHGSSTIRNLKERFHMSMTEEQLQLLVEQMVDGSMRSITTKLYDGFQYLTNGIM

Sequence of Serine/threonine-protein kinase PAK 3 (Homo sapiens) (O75914 whole entry, looked up, the tested form may be a part): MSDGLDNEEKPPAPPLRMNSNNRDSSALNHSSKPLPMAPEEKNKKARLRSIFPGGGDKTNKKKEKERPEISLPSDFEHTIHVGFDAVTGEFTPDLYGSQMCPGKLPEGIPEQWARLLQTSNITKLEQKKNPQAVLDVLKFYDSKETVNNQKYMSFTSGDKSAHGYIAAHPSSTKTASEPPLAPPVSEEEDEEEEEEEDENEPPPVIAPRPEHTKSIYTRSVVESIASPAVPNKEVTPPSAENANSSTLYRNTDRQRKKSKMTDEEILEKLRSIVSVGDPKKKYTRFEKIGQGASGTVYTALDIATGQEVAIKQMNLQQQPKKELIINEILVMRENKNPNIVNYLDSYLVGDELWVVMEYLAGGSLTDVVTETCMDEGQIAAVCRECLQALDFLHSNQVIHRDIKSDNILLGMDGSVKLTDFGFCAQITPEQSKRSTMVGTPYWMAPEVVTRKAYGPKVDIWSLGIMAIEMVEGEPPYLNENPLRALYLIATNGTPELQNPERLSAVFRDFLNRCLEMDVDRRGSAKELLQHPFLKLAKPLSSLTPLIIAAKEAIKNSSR
Sequence of Rhodopsin kinase GRK1 (Homo sapiens) (Q15835 whole entry, the tested form may be a part): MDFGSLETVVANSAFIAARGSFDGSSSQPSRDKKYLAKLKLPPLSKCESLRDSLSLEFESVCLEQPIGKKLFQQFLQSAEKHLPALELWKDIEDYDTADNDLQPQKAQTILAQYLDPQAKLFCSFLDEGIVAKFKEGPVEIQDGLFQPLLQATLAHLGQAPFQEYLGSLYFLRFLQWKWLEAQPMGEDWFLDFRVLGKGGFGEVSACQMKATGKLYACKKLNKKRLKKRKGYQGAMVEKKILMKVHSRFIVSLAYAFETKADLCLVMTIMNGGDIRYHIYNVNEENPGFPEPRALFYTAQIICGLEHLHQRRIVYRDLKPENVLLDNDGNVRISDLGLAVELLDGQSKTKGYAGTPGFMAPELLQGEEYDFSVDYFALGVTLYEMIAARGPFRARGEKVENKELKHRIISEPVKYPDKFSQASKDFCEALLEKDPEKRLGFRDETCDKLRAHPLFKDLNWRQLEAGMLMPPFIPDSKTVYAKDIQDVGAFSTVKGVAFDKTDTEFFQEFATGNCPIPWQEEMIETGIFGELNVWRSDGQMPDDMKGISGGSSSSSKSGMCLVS

With `C=CC(=O)Nc1ccccc1Nc1nc(Nc2ccc(N3CCN(C)CC3)cc2)ncc1C(=O)Nc1c(C)cccc1Cl`, the Activity in test [1] was determined as 100%; in [2] it was 83%; in test [3], 69%; in test [4], 89%; in test [5], 100%; in [6], 100%. Further, the Activity turned out to be 88% in test [7]; 65% in test [8]; 100% in [9]; 100% in test [10]; 79% in test [11]; 0.1% in test [12]. Also, the Activity in test [13] came out at 100%; in [14] it was 76%; in test [15], 100%; in test [16], 96%; in test [17], 6.6%; in [18], 100%. In addition, the Activity in [19] is 100%; in test [20], 100%; in test [21], 91%.
